Reference: ChEMBL document CHEMBL1155169, “Influence of morbid obesity on the single-dose pharmacokinetics of daptomycin” (Antimicrob Agents Chemother, 2007)

Legend:
Homo sapiens [1] = species on record: Homo sapiens; assay: Total clearance per kg of fat-free weight in morbidly obese human at 461 mg infused over 30 mins; format: ADME, organism-based; conditions: in vivo, iv, 0.5 h
In short: (§1)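 Adult females received 4 mg/kg daptomycin by total body weight, IV over 30 min. Plasma sampled to 24 h and assayed by HPLC-UV at 214 nm. Total clearance = dose/AUC0-∞ (trapezoidal AUC0-24 plus C24/kel). Normalized to total body weight, ideal body weight (45.5 + 2.3 × inches over 5 ft) or fat-free weight from bioelectric impedance.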

Homo sapiens [2] = species on record: Homo sapiens; assay: Total clearance per kg of ideal body weight in morbidly obese human at 461 mg infused over 30 mins; format: ADME, organism-based; conditions: in vivo, iv, 0.5 h; in short: as §1
Homo sapiens [3] = species on record: Homo sapiens; assay: Volume of distribution per kg of ideal body weight in normal weight human at 236 mg infused over 30 mins; format: ADME, organism-based; conditions: in vivo, iv, 0.5 h
[4] = Cmax in morbidly obese human at 461 mg infused over 30 mins; format: ADME, organism-based; set-up: dose 461 mg; conditions: in vivo, iv
Homo sapiens [5] = species on record: Homo sapiens; assay: Total clearance per kg of total body weight in normal weight human at 236 mg infused over 30 mins; format: ADME, organism-based; conditions: in vivo, iv, 0.5 h; in short: as §1
Homo sapiens [6] = species on record: Homo sapiens; assay: Volume of distribution per kg of fat-free weight in normal weight human at 236 mg infused over 30 mins; format: ADME, organism-based; conditions: in vivo, iv, 0.5 h
[7] = Renal clearance per kg of fat-free weight in morbidly obese human at 461 mg infused over 30 mins; format: ADME, organism-based, Kidney; conditions: in vivo, iv, read-out: CL_renal (converted)
In short: (§2)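 Adult females were given a single 30-min IV infusion (4 mg/kg total body weight). Bladder voided before dosing, then urine collected for 24 h. Urine and plasma assayed by HPLC-UV at 214 nm. Renal clearance = 24-h urinary amount / plasma AUC0-24. Normalized to total body weight, ideal body weight or bioimpedance fat-free weight.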

[8] = Protein binding in morbidly obese human serum at 461 mg infused over 30 mins; format: ADME, cell-free; conditions: iv, read-out: PB (converted)
In short: (§3)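 Serum (separator tubes) was drawn at 0.5, 2 and 8 h after a single 30-min IV infusion of 4 mg/kg (total body weight) in adult females. Samples were spun at 1,500 × g for 10 min and stored at −80°C. Binding was measured by equilibrium dialysis, solid-phase extraction and LC-MS, linear over 1–250 μg/ml.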

[9] = Renal clearance per kg of total body weight in morbidly obese human at 461 mg infused over 30 mins; format: ADME, organism-based, Kidney; conditions: in vivo, iv, read-out: CL_renal (converted); in short: as §2
[10] = AUC (0 to infinity) in normal weight human at 236 mg infused over 30 mins; format: ADME, organism-based; set-up: dose 236 mg, time infinity; conditions: plasma, iv
In short: (§4)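 Single 30-min IV infusion at 4 mg/kg total body weight in adult females. Plasma sampled at 0.5, 1, 1.5, 2, 4, 8, 12 and 24 h and assayed by HPLC-UV at 214 nm. kel came from log-linear regression, giving t1/2 = ln2/kel. AUC0-∞ is the linear-trapezoidal AUC0-24 plus C24/kel.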

[11] = AUC (0 to infinity) in morbidly obese human at 461 mg infused over 30 mins; format: ADME, organism-based; set-up: dose 461 mg, time infinity; conditions: plasma, iv; in short: as §4
[12] = Renal clearance in normal weight human at 236 mg infused over 30 mins; format: ADME, organism-based, Kidney; conditions: in vivo, iv, read-out: CL_renal (converted); in short: as §2
Homo sapiens [13] = species on record: Homo sapiens; assay: Volume of distribution per kg of total body weight in normal weight human at 236 mg infused over 30 mins; format: ADME, organism-based; conditions: in vivo, iv, 0.5 h
Homo sapiens [14] = species on record: Homo sapiens; assay: Volume of distribution per kg of fat-free weight in morbidly obese human at 461 mg infused over 30 mins; format: ADME, organism-based; conditions: in vivo, iv, 0.5 h
Homo sapiens [15] = species on record: Homo sapiens; assay: Volume of distribution per kg of total body weight in morbidly obese human at 461 mg infused over 30 mins; format: ADME, organism-based; conditions: in vivo, iv, 0.5 h
[16] = Total clearance in normal weight human at 236 mg infused over 30 mins; format: ADME, organism-based; conditions: in vivo, iv; in short: as §1
[17] = Renal clearance per kg of fat-free weight in normal weight human at 236 mg infused over 30 mins; format: ADME, organism-based, Kidney; conditions: in vivo, iv, read-out: CL_renal (converted); in short: as §2
Homo sapiens [18] = species on record: Homo sapiens; assay: Volume of distribution per kg of ideal body weight in morbidly obese human at 461 mg infused over 30 mins; format: ADME, organism-based; conditions: in vivo, iv, 0.5 h
Homo sapiens [19] = species on record: Homo sapiens; assay: Total clearance per kg of total body weight in morbidly obese human at 461 mg infused over 30 mins; format: ADME, organism-based; conditions: in vivo, iv, 0.5 h; in short: as §1
[20] = Volume of distribution in morbidly obese human at 461 mg infused over 30 mins; format: ADME, organism-based; conditions: in vivo, iv
Homo sapiens [21] = species on record: Homo sapiens; assay: Total clearance per kg of ideal body weight in normal weight human at 236 mg infused over 30 mins; format: ADME, organism-based; conditions: in vivo, iv, 0.5 h; in short: as §1
[22] = Half life in normal weight human at 236 mg infused over 30 mins; format: ADME, organism-based; conditions: in vivo, iv; in short: as §4
[23] = Cmin in morbidly obese human at 461 mg infused over 30 mins after 24 hrs; format: ADME, organism-based; conditions: in vivo, iv, read-out: Cmin
[24] = Protein binding in normal weight human serum at 236 mg infused over 30 mins; format: ADME, cell-free; conditions: iv, read-out: PB (converted); in short: as §3
[25] = Half life in morbidly obese human at 461 mg infused over 30 mins; format: ADME, organism-based; conditions: in vivo, iv; in short: as §4
[26] = Renal clearance per kg of ideal body weight in normal weight human at 236 mg infused over 30 mins; format: ADME, organism-based, Kidney; conditions: in vivo, iv, read-out: CL_renal (converted); in short: as §2
[27] = Total clearance in morbidly obese human at 461 mg infused over 30 mins; format: ADME, organism-based; conditions: in vivo, iv; in short: as §1
[28] = Cmin in normal weight human at 236 mg infused over 30 mins after 24 hrs; format: ADME, organism-based; conditions: in vivo, iv, read-out: Cmin
[29] = Renal clearance per kg of ideal body weight in morbidly obese human at 461 mg infused over 30 mins; format: ADME, organism-based, Kidney; conditions: in vivo, iv, read-out: CL_renal (converted); in short: as §2
[30] = Cmax in normal weight human at 236 mg infused over 30 mins; format: ADME, organism-based; set-up: dose 236 mg; conditions: in vivo, iv
[31] = Renal clearance in morbidly obese human at 461 mg infused over 30 mins; format: ADME, organism-based, Kidney; conditions: in vivo, iv, read-out: CL_renal (converted); in short: as §2
[32] = Volume of distribution in normal weight human at 236 mg infused over 30 mins; format: ADME, organism-based; conditions: in vivo, iv
Homo sapiens [33] = species on record: Homo sapiens; assay: Total clearance per kg of fat-free weight in normal weight human at 236 mg infused over 30 mins; format: ADME, organism-based; conditions: in vivo, iv, 0.5 h; in short: as §1
[34] = Renal clearance per kg of total body weight in normal weight human at 236 mg infused over 30 mins; format: ADME, organism-based, Kidney; conditions: in vivo, iv, read-out: CL_renal (converted); in short: as §2
[35] = Cmax in human at 4 mg/kg of total body weight; format: ADME, organism-based; set-up: dose 4 mg/kg; conditions: in vivo

CCCCCCCCCC(=O)N[C@@H](Cc1c[nH]c2ccccc12)C(=O)N[C@H](CC(N)=O)C(=O)N[C@@H](CC(=O)O)C(=O)N[C@@H]1C(=O)NCC(=O)N[C@@H](CCCN)C(=O)N[C@@H](CC(=O)O)C(=O)N[C@H](C)C(=O)N[C@@H](CC(=O)O)C(=O)NCC(=O)N[C@H](CO)C(=O)N[C@@H]([C@H](C)CC(=O)O)C(=O)N[C@@H](CC(=O)c2ccccc2N)C(=O)O[C@@H]1C
CL (Homo sapiens [1]): 0.015 L/h
CL (Homo sapiens [2]): 0.016 L/h
Vd (Homo sapiens [3]): 0.14 L
Cmax [4]: 67300 ng/mL
CL (Homo sapiens [5]): 0.012 L/h
Vd (Homo sapiens [6]): 0.18 L
CL renal at 0.5 h [7]: 0.153 mL/min
fraction unbound at 0.5 h [8]: 0.112
CL renal at 0.5 h [9]: 0.0733 mL/min
AUC(0-inf) [10]: 346 µg·h/mL
AUC(0-inf) [11]: 581 µg·h/mL
CL renal at 0.5 h [12]: 9.83 mL/min
Vd (Homo sapiens [13]): 0.13 L
Vd (Homo sapiens [14]): 0.18 L
Vd (Homo sapiens [15]): 0.09 L
clearance [16]: 12.2 mL/min
CL renal at 0.5 h [17]: 0.217 mL/min
Vd (Homo sapiens [18]): 0.19 L
CL (Homo sapiens [19]): 0.0071 L/h
Vd [20]: 10 L
CL (Homo sapiens [21]): 0.013 L/h
half-life [22]: 7.72 h
concentration at 24 h [23]: 6550 ng/mL
fraction unbound at 0.5 h [24]: 0.1
half-life [25]: 8.68 h
CL renal at 0.5 h [26]: 0.165 mL/min
clearance [27]: 13.7 mL/min
concentration at 24 h [28]: 3390 ng/mL
CL renal at 0.5 h [29]: 0.16 mL/min
Cmax [30]: 42300 ng/mL
CL renal at 0.5 h [31]: 8.33 mL/min
Vd [32]: 7.69 L
CL (Homo sapiens [33]): 0.016 L/h
CL renal at 0.5 h [34]: 0.158 mL/min
Cmax [35]: 42300 ng/mL
